Reference: ChEMBL document CHEMBL3734675, “Synthesis, antimycobacterial and antibacterial activity of fluoroquinolone derivatives containing an 3-alkoxyimino-4-(cyclopropylanimo)methylpyrrolidine moiety” (2015)
In brackets after ≈: the same amount, converted by molar mass.

Tested on: Mycobacterium tuberculosis
Assay: Antimycobacterial activity against isoniazid/rifampicin-resistant Mycobacterium tuberculosis 6133 clinical isolate incubated for 7 days by microplate Alamar Blue assay
Format: functional
Settings: Mycobacterium tuberculosis, 6133, 168 h
In short: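 Fluorescence read-out. MIC is the lowest concentration that reduces fluorescence by at least 90% relative to the mean of replicate bacterium-only controls. Isoniazid and rifampicin were included as reference drugs.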

Compound	MIC90
CCO/N=C1/CN(c2nc3c(cc2F)c(=O)c(C(=O)O)cn3C2CC2)CC1(C)CNC1CC1 (stereo not drawn)	0.11 µg/mL (≈ 0.24 µM)
NNC(=O)c1ccncc1 [ISONIAZID]	4 µg/mL (≈ 29.2 µM)
CO[C@H]1/C=C/O[C@@]2(C)Oc3c(C)c(O)c4c(O)c(c(/C=N/N5CCN(C)CC5)c(O)c4c3C2=O)NC(=O)/C(C)=C\C=C\[C@H](C)[C@H](O)[C@@H](C)[C@@H](O)[C@@H](C)[C@H](OC(C)=O)[C@@H]1C [RIFAMPIN]	> 40 µg/mL
